ChEMBL document CHEMBL5360580 (Eur J Med Chem, 2023)
Active and inactive are the calls of the source. The calls are words filed in the database; no cut-off is given here.

How the values were obtained:
Vero C1008 [1] = assay: Cytotoxicity against African green monkey Vero E6 cells assessed as reduction in cell viability measured after 48 hrs by CCK-8 assay; assay type: toxicity, cell-based; details: chlorocebus sabaeus, vero c1008, 48 h
[2] = Subacute toxicity in ICR mouse assessed as change in organ weight at 50 to 200 mg/kg, po qd administered for 10 days; assay type: organism-based; details: in vivo, 240 h, dose 50-200 mg/kg, time 10 day
Summary of the method: (§1)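 Male ICR mice (18–20 g), ten per group, received oral doses once daily for ten days, with a control group alongside. Body weight, food intake and behaviour were observed daily. Animals were fasted before dissection, and heart, liver, spleen, lung, kidney and administration site were collected for organ weight and histology.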

[3] = Observed AUC (0 to infinity) in ICR mouse at 30 mg/kg, po measured upto 24 hrs by LC-MS/MS analysis; assay type: ADME, organism-based; parameters: dose 30 mg/kg, time < 24 hrs, route po; details: in vivo
Summary of the method: (§2)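 Male-unspecified ICR (CD-1) mice, N = 3 per group, were fasted 12 h. Compound in DMSO/0.5% HMPC (5/95, v/v) was given orally at 30 mg/kg or intravenously at 2.5 mg/kg. Femoral-vein blood was drawn at 0.25, 0.5, 1, 2, 4, 8 and 24 h, and serum analyte levels were measured by LC-MS/MS.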

Vero C1008 [4] = assay: Downregulation of BECN1 level in African green monkey Vero E6 cells at 10 uM measured after 16 hrs by Western blotting analysis; assay type: functional, cell-based; details: Chlorocebus sabaeus
Summary of the method: (§3)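 Vero-E6 cells in DMEM with 10% FBS were cultured overnight at 37 °C, 5% CO2, then treated with a concentration series for 16 h. Lysates were made in RIPA on ice and equalised for protein by BCA. Blots were probed for SKP2 or Beclin-1 plus β-actin and detected by ECL. The band-intensity ratio to β-actin was normalised to DMSO control.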

[5] = Observed AUC (0 to infinity) in ICR mouse at 2.5 mg/kg, iv measured upto 24 hrs by LC-MS/MS analysis; assay type: ADME, organism-based; parameters: dose 2.5 mg/kg, time < 24 hrs, route iv; details: in vivo, 24 h; summary of the method: as §2
SARS-CoV-2 [6] = assay: Antiviral activity against SARS-CoV-2 infected in African green monkey Vero E6 cells assessed as inhibition of viral replication incubated for 24 hrs by IFA assay; assay type: functional, organism-based; details: Severe acute respiratory syndrome coronavirus 2, Vero C1008, 24 h
Vero C1008 [7] = assay: Downregulation of SKP2 level in African green monkey Vero E6 cells at 0.3 to 10 uM measured after 16 hrs by Western blotting analysis; assay type: functional, cell-based; details: Chlorocebus sabaeus, dose 0.3-10 µM; summary of the method: as §3
[8] = Aqueous solubility of compound at 0.5 mg/mL in presence of acetonitrile by HPLC analysis; assay type: physicochemical; details: buffer
Summary of the method: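 Compound was suspended in water, vortexed vigorously and filtered through a 0.22 μm membrane. The filtrate was diluted 2-fold with 80% acetonitrile and analysed by reversed-phase amide HPLC. Concentration was read against a standard curve prepared from a 0.5 mg/mL solution in 80% acetonitrile. Single determination.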

[9] = Cmax in ICR mouse at 30 mg/kg, po measured upto 24 hrs by LC-MS/MS analysis; assay type: ADME, organism-based; parameters: dose 30 mg/kg, time < 24 hrs, route po; details: in vivo; summary of the method: as §2
SARS-CoV-2 [10] = assay: Antiviral activity against SARS-CoV-2 infected in African green monkey Vero E6 cells assessed as inhibition of viral replication at 1 uM incubated for 24 hrs by IFA assay relative to control; assay type: functional; details: Severe acute respiratory syndrome coronavirus 2, Vero C1008
[11] = Selectivity index, ratio of CC50 for cytotoxicity against African green monkey Vero E6 to EC50 for antiviral activity against SARS-CoV-2 infected in African green monkey Vero E6 cells; assay type: toxicity, cell-based, Vero C1008; details: read-out: Ratio CC50/EC50
[12] = Subacute toxicity in ICR mouse assessed as change in lung histology at 50 to 200 mg/kg, po qd administered for 10 days; assay type: organism-based; details: in vivo, 240 h, dose 50-200 mg/kg, time 10 day; summary of the method: as §1
[13] = Subacute toxicity in ICR mouse assessed as change in heart histology at 50 to 200 mg/kg, po qd administered for 10 days; assay type: organism-based; details: in vivo, 240 h, dose 50-200 mg/kg, time 10 day; summary of the method: as §1
[14] = AUClast in ICR mouse at 30 mg/kg, po measured upto 24 hrs by LC-MS/MS analysis; assay type: ADME, organism-based; parameters: dose 30 mg/kg, time < 24 hrs, route po; details: in vivo; summary of the method: as §2
[15] = Observed MRT (0 to infinity) in ICR mouse at 2.5 mg/kg, iv measured upto 24 hrs by LC-MS/MS analysis; assay type: ADME, organism-based; details: in vivo, iv, 2.5 mg/kg, 24 h; summary of the method: as §2
[16] = Half life in ICR mouse at 30 mg/kg, po measured upto 24 hrs by LC-MS/MS analysis; assay type: ADME, organism-based; details: in vivo; summary of the method: as §2
[17] = Subacute toxicity in ICR mouse assessed as mortality at 50 to 200 mg/kg, po qd administered for 10 days; assay type: organism-based; details: in vivo, 240 h, dose 50-200 mg/kg, time 10 day; summary of the method: as §1
[18] = Subacute toxicity in ICR mouse assessed as change in spleen histology at 50 to 200 mg/kg, po qd administered for 10 days; assay type: organism-based; details: in vivo, 240 h, dose 50-200 mg/kg, time 10 day; summary of the method: as §1
[19] = Subacute toxicity in ICR mouse assessed as change in liver histology at 50 to 200 mg/kg, po qd administered for 10 days; assay type: organism-based; details: in vivo, 240 h, dose 50-200 mg/kg, time 10 day; summary of the method: as §1
[20] = Subacute toxicity in ICR mouse assessed as change in kidney histology at 50 to 200 mg/kg, po qd administered for 10 days; assay type: organism-based; details: in vivo, 240 h, dose 50-200 mg/kg, time 10 day; summary of the method: as §1
[21] = Oral bioavailability in ICR mouse at 30 mg/kg measured upto 24 hrs by LC-MS/MS analysis; assay type: ADME, organism-based; details: in vivo; summary of the method: as §2
[22] = Half life in ICR mouse at 2.5 mg/kg, iv measured upto 24 hrs by LC-MS/MS analysis; assay type: ADME, organism-based; details: in vivo, iv, 2.5 mg/kg, 24 h; summary of the method: as §2
[23] = AUClast in ICR mouse at 2.5 mg/kg, iv measured upto 24 hrs by LC-MS/MS analysis; assay type: ADME, organism-based; parameters: dose 2.5 mg/kg, time < 24 hrs, route iv; details: in vivo, 24 h; summary of the method: as §2
[24] = Subacute toxicity in ICR mouse assessed as change in body weight at 50 to 200 mg/kg, po qd administered for 10 days; assay type: organism-based; details: in vivo, 240 h, dose 50-200 mg/kg, time 10 day; summary of the method: as §1
Vero C1008 [25] = assay: Downregulation of BECN1 level in African green monkey Vero E6 cells at 1 to 3 uM measured after 16 hrs by Western blotting analysis; assay type: functional, cell-based; details: Chlorocebus sabaeus, dose 1-3 µM; summary of the method: as §3
[26] = Observed MRT (0 to infinity) in ICR mouse at 30 mg/kg, po measured upto 24 hrs by LC-MS/MS analysis; assay type: ADME, organism-based; details: in vivo; summary of the method: as §2

Q: Which results are given for `O=C(Nc1ccc(OC(F)(F)F)cc1)c1cc(Cl)c(F)cc1O`?
A: CC50 (Vero C1008 [1]): 4730 nM; Activity [2]: Non-Toxic; AUC [3]: 5579 ng·h/mL; Activity (Vero C1008 [4]): Active; AUC [5]: 3678 ng·h/mL; EC50 (SARS-CoV-2 [6]): 1000 nM; Activity (Vero C1008 [7]): Active; solubility [8]: 0.1 µg/mL; Cmax [9]: 2376 ng/mL; inhibition at 1 µM (SARS-CoV-2 [10]): 91%; selectivity ratio [11]: 4.73; Activity [12]: Non-Toxic; Activity [13]: Non-Toxic; AUClast [14]: 5547 ng·h/mL; MRT [15]: 1.94 h; t1/2 [16]: 3.33 h; Activity [17]: Non-Toxic; Activity [18]: Non-Toxic; Activity [19]: Non-Toxic; Activity [20]: Non-Toxic; bioavailability [21]: 12.7%; t1/2 [22]: 4.6 h; AUClast [23]: 3646 ng·h/mL; Activity [24]: Non-Toxic; Activity (Vero C1008 [25]): Active; MRT [26]: 4.41 h
